Screening data as filed in PubChem BioAssay.
A selection: hits, their analogues and other compounds. The true share with any hit is near 4.6%.
GPR7 antagonist: blocks human GPR7 receptor signaling | AID 1861 | GPR7-expressing cells, fluorescence antagonist assay | P48145 | actives 1.1% (n = 290,000) | inhibition, % at 4.4 µM; in the data active = inhibition above about 16%, passing the limit was not always enough;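 also: cells stimulated with the agonist NPW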
TAAR1 antag: antagonists of human TAAR1 | actives 1.5% (n = 360,000) | inhibition, % at 3 µM | CHO RD-HGA16 TAAR1, Fluo-8 calcium fluorescence, antagonist | Q96RJ0;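 active = inhibition above a per-plate cutoff, the mean inhibition of test compounds on that plate plus 3 SD, cut at about 49% in these data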
Target sequence (Q96RJ0 whole entry, looked up): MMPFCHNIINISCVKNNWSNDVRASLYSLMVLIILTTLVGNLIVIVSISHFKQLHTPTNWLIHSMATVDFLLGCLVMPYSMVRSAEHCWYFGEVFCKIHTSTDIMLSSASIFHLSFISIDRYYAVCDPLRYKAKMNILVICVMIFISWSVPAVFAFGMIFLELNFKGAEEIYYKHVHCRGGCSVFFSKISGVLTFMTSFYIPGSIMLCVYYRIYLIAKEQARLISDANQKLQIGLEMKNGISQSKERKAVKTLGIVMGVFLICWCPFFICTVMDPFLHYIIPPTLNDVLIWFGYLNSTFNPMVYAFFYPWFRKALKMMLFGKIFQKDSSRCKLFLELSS
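Test system – hTAAR1-expressing CHO RD-HGA16 cells, Gα16-coupled · Also added – β-PEA at EC80 concentration, post-compound challenge · Compound – 3 µM, single point · Incubation – dye loading 75 min at 37 °C, then 30 min room temperature · Measured by – Fluo-8 intracellular calcium dye fluorescence, real-time kinetic reads · Benchmarks – vehicle and agonist controls · Replicates – singlicate, one well per test compound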
CHO parental Ca: signal in parental CHO cells, OX1R antagonist counter-screen; parental CHO-K1, ATP-induced calcium, Fluo-8 fluorescence; inhibition, % at 5.6 µM; actives 0.63% (n = 330,000);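 active = inhibition above that plate's mean sample inhibition plus 3 SD, cut at about 26% in these data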
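Material: Parental CHO cells | Reagent: ATP | Compound dosing: Single nominal dose of 5.6 µM per compound | Detection: Intracellular calcium via Fluo-8 no-wash fluorescent dye | Read-out: % inhibition of ATP-induced calcium mobilization | Benchmarks: Low control ATP plus DMSO, high control DMSO only | Replicates: Singlicate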
TAAR1 agonist: agonists of human TAAR1. Q96RJ0. CHO RD-HGA16 TAAR1, Fluo-8 calcium fluorescence; vehicle wells 0%, saturating PEA agonist 100%. activation, % at 3 µM. actives 0.99% (n = 360,000);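 active = activation above the mean activation of all test compounds in the run plus 3 SD, cut at about 38% in these data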
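Test system: RD-HGA16 (CHO) cells co-expressing Gα16 and hTAAR1; dosing: one-point dosing at 3 µM (nominal); timing: 17-24 h seeding, 75 min 37 °C dye, 30 min RT; signal: kinetic Fluo-8 calcium fluorescence; read-out basis: % activation relative to PEA EC100 response; controls: DMSO and PEA EC100; replicates: n 1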
OX1R antag-1: antagonists of human orexin 1 receptor (OX1R) | O43613 | OX1R-expressing cells, FRET antagonist read-out | inhibition, % at 6.6 µM | actives 1.8% (n = 330,000) | AID 485270; in the data active = inhibition mostly above about 38%, no sharp cut-off; inactive = mostly below about 40%
Target sequence (O43613 whole entry, looked up): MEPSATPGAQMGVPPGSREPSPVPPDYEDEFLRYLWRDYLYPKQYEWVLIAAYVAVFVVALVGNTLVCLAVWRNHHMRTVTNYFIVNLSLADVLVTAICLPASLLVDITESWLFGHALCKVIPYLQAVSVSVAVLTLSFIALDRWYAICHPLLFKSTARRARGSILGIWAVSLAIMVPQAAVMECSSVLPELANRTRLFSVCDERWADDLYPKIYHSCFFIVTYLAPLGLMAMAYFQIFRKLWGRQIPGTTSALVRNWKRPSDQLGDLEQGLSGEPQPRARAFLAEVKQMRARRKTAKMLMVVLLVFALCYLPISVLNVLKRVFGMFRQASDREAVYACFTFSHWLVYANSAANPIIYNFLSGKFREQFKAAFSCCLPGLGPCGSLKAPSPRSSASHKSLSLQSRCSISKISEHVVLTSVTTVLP
OX1R antag-2: human HCRTR1 antagonism; O43613; CHO/OX1R cells, Fluo-8 calcium fluorescence, orexin A; inhibition, % at 5 µM; actives 0.43% (n = 330,000);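 active = inhibition above its plate's threshold, mean inhibition of all tested compounds on the plate plus 3 SD, cut at about 37% in these data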
Of the large screens only hits and unclear results are named; the others gave an inactive call.

COc1cccc(NC(=O)c2nnn(CC(=O)Nc3cc(C)cc(C)c3)c2N)c1	none
COc1ccc(CCNCC(O)COc2cccc(Br)c2)cc1 (stereo unspecified)	none
Nc1[nH]c2cc([N+](=O)[O-])ccc2c1-c1ccccn1	TAAR1 antag 69, CHO parental Ca 37, OX1R antag-2 51
C/C(=N\NC(=O)c1cccc(S(=O)(=O)N2CCOCC2)c1)c1ccco1	none
O=C(Nc1ccc(Br)cc1)N1CCc2ccccc2C1	none
COc1ccccc1NC(=O)CSc1nnnn1C1CCCCC1	none
CC(=O)Nc1ccc(NC(=O)c2cc([N+](=O)[O-])cc([N+](=O)[O-])c2)cc1	OX1R antag-1 57
CCOC(=O)N1CCN(C(=O)c2ccc(NC(=O)c3ccc(C)cc3)cc2)CC1	none
CSc1ccc(S(=O)(=O)NCC(=O)OCC(=O)N2CCCC2=O)cc1[N+](=O)[O-]	OX1R antag-1 56 (no result: GPR7 antagonist)
Cc1cc(/C=C(/C#N)c2nc3ccccc3[nH]2)c(C)n1-c1cc(C(=O)O)cc(C(=O)O)c1	none (no result: CHO parental Ca, OX1R antag-1, OX1R antag-2)
O=C(COc1ccccc1)NNc1c2ccccc2nc2ccccc12	OX1R antag-1 86
Clc1cccc(Cl)c1/C=C/c1nc2ccccc2[nH]1	OX1R antag-1 49.8 (no result: TAAR1 antag, TAAR1 agonist)
Cn1ncc(Cl)c1C(=O)NCc1ccc(Cl)cc1	none
CC1(C)CC(=O)C(C=NCC(N)=O)=C(O)C1	none
Cc1cc(NC(=O)Nc2ccc(Cl)c(Cl)c2)no1	CHO parental Ca 82 (no result: GPR7 antagonist)
CN(CC(=O)Nc1ccc(Cl)c(C(F)(F)F)c1)C(=O)c1cc(=O)[nH]c2ccccc12	none (no result: GPR7 antagonist)
COC(=O)Nc1nn(-c2ccc(Cl)cc2)c(=O)c(C#N)c1C	OX1R antag-1 59
O=C(CC(c1ccccc1)(c1ccccc1)c1ccccc1)N[C@@H](Cc1ccc(O)cc1)C(=O)O	OX1R antag-1 50
CC(C)(CNC(=S)NCCc1ccccc1)CNC(=S)NCCc1ccccc1	TAAR1 antag 62, TAAR1 agonist 46 (no result: CHO parental Ca, OX1R antag-1, OX1R antag-2)
Cc1nn(C)c(C(=O)NNC(=S)NC2CCCCC2)c1Br	none
O=C(OCc1nnc(-c2ccc([N+](=O)[O-])cc2)o1)C1CC(=O)N(CCc2ccccc2)C1 (stereo unspecified)	OX1R antag-1 59.5 (no result: GPR7 antagonist)
N=c1c(C(=O)NC2CCCCC2)cc2c(=O)n3ccccc3nc2n1Cc1cccnc1	none
Cc1ccnc(SCCn2c(N3CCN(c4ccccc4)CC3)nc3c2c(=O)[nH]c(=O)n3C)n1	TAAR1 antag 51.4
O=C1NC[C@H](CCCCN2C[C@H](Cc3ccc(O)cc3)N(CC3CCCCC3)C(=O)C2=O)N(CC2CCCCC2)C1=O	none (no result: GPR7 antagonist, CHO parental Ca, OX1R antag-1, OX1R antag-2)
Cn1cnc2ccc([N+](=O)[O-])cc2c1=O	OX1R antag-1 75
COc1ccc(-c2cc(C(=O)Nc3ccc(C(N)=O)cc3)c3ccccc3n2)cc1OC	TAAR1 antag 53.8
O=C(OCC(=O)c1c[nH]c2ccccc12)c1ccc([N+](=O)[O-])s1	OX1R antag-1 51
O=S(=O)(c1ccccc1)c1ccc(N2CCCCCC2)cc1	CHO parental Ca 36.5
CCC1CCCCN1S(=O)(=O)c1ccc(S(=O)(=O)N(Cc2ccccn2)CC2CCCO2)cc1 (stereo unspecified)	none
CC1(C(=O)Nc2cccc3ncccc23)CCN1C(=O)CCc1ccccc1 (stereo unspecified)	none (no result: GPR7 antagonist, CHO parental Ca, OX1R antag-1, OX1R antag-2)
Cc1cc(C)c(S(=O)(=O)N2CCN(C(=O)c3cc(=O)[nH]c4ccccc34)CC2)c(C)c1	TAAR1 antag 51.6, TAAR1 agonist 43.5 (no result: GPR7 antagonist)
Cc1ccc(C)c(NC(=O)[C@@H]2CCCN2S(=O)(=O)c2ccccc2F)c1	OX1R antag-1 43 (no result: GPR7 antagonist)
COc1ccc2ccccc2c1/C=N/NC(=O)c1cccc(Br)c1	none
COc1cccc(-c2ncc3ccccc3c2COC(=O)N2CCOCC2)c1	TAAR1 antag 55.6 (no result: GPR7 antagonist)
COc1cccc(Nc2cc(C)c3ccccc3n2)c1	OX1R antag-1 48.9
Fc1ccccc1CNc1ccc(Cl)c(Cl)c1	none
O=C(NCc1cccc(Cl)c1)c1cc(COc2ccc3ncccc3c2)on1	CHO parental Ca 67, OX1R antag-2 42
N#Cc1cc2ccccc2nc1SCc1ccccn1	OX1R antag-1 49
O=C1[C@@H](Oc2ccccc2)[C@@H](c2cnc3ccccc3c2)N1c1ccccc1	OX1R antag-1 41 (no result: GPR7 antagonist)
COc1ccc(OCC(=O)OC(C)CN2CCOCC2)cc1 (stereo unspecified)	GPR7 antagonist 18.1
COc1cc(/C=C2\CCOC2=O)cc(OC)c1OC	none
[O-][n+]1c2c(c3c4non(O)c4ccc31)CCCC2	OX1R antag-1 53.8
Cc1cc(C(=O)OCC(=O)Nc2nc(-c3ccccc3)cs2)c(C)o1	OX1R antag-1 65.8
CCc1cccc(C)c1NC(=O)CCCN1C(=O)NC(C)(C)C1=O	none (no result: GPR7 antagonist)
Cc1n[nH]c(=O)c2c(NC(=O)CSc3nc4ccccc4c(=O)n3-c3ccc(OC(F)F)cc3)oc(C)c12	OX1R antag-1 76 (no result: GPR7 antagonist)
Cc1ccc(OCCNS(=O)(=O)c2ccc(N3CCCC3=O)cc2)cc1C	OX1R antag-1 34.7
N=C1S/C(=C\c2cn[nH]c2-c2ccc(F)cc2)C(=O)N1c1ccccc1F	none
CN1C(=O)C2(Nc3ccccc3-c3nc4ccccc4n32)c2ccccc21 (stereo unspecified)	none
Cc1cc(N/N=C/c2ccccc2)nc(N)n1	TAAR1 agonist 40.7
CCOc1cc(C)c(C(C)C)cc1S(=O)(=O)N1CCOCC1	none
Nc1cc(OC(=O)c2cccs2)nn1S(=O)(=O)c1ccc(F)cc1	TAAR1 agonist 41.5
CSc1ccc(S(=O)(=O)NCC(=O)OCC(=O)N(C)Cc2ccccc2)cc1[N+](=O)[O-]	OX1R antag-1 51 (no result: GPR7 antagonist)
COc1ccc(-c2ccc(OC)cc2C(=O)O)cc1	none
CON(C)C(=O)CC(CNC(=O)OC(C)(C)C)c1ccc(Cl)cc1 (stereo unspecified)	none (no result: GPR7 antagonist)
S=C(NC1CCCCC1)N1CCc2[nH]c3ccccc3c2C1	none
O=C(NCc1cccs1)c1cccn2c(=O)c3sccc3nc12	none
Cc1ccc2c(-c3ccc([N+](=O)[O-])cc3)cc(=O)[nH]c2c1	none
CCN(CC(=O)NCc1cccs1)C(=O)c1ccc([N+](=O)[O-])o1	OX1R antag-1 63.7 (no result: GPR7 antagonist)
COc1ccc(C(=O)c2oc3ccccc3c2N)cc1	none
COc1ccccc1/C=C/C(=O)OCc1nc2ccccc2c(=O)[nH]1	OX1R antag-1 46
CCCCCC(=O)NNC(=S)NC(=O)c1ccc([N+](=O)[O-])cc1	OX1R antag-1 70
